Measured values: the EternaBench riboswitch data

Test system: MS2 coat protein
Experiment: apparent Kd, MS2 coat protein; higher = weaker binding; RNA-MaP array; FMN 200 µM where present
Outline: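 Stalled E. coli RNA polymerase transcribed the designs on Illumina sequencing-chip clusters. SNAP-549-labelled MS2 coat protein was titrated from 0.7 or 1.5 nM, doubling to 3 µM, without and then with constant ligand, in 100 mM Tris-HCl pH 7.5, 80 mM KCl, 4 mM MgCl2, BSA, DTT, yeast tRNA and Tween-20. Per-cluster binding curves were fitted to green signal normalised to red-channel RNA signal and control-cluster median Fmax. The apparent Kd is the median of the filtered fits.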

[1] = designed as: OFF switch for flavin mononucleotide, no ligand
[2] = ligand present: flavin mononucleotide, designed as: OFF switch for flavin mononucleotide
[3] = designed as: ON switch for flavin mononucleotide, no ligand
[4] = ligand present: flavin mononucleotide, designed as: ON switch for flavin mononucleotide

Sequence	apparent Kd [1] [nM]	apparent Kd [2] [nM]	apparent Kd [3] [nM]	apparent Kd [4] [nM]
GGUACUCAAAGAGUACCAAUACGAACAUGAGGAUCACCCAUGUAGGAUAUGCUAAAACCGGAGUAGCAGAAGGACAUGUGCCUA	15.3	66.6		
GGUACUCAAAGAGUACCAAUACGAACAUGAGGAUCACCCAUGUAGGAUAUGCUACAAAAGGAGUAGCAGAAGGACAUGUGCCUA	13	60.8		
GGUACUCAAAGAGUACCAAUACGAACAUGAGGAUCACCCAUGUAGGAUAUGCUACUCAAAGAGUAGCAGAAGGAUAUGUGCUUA	16.9	15.3		
GGUACUCAAAGAGUACCAAUACGAACAUGAGGAUCACCCAUGUAGGAUAUGCUCAAAACGGAGUAGCAGAAGGACAUGUGCCUA	12.7	32.2		
GGUACUCAAAGAGUACUUGGUCGAACAUGAGGAUCACCCAUGUAGGAUAUGCGAAGCAAGAAGUAGCAGAAGGGCAUGUGCAGC	17.7	16.1		
GGUACUCAAAGAGUACUUGGUCGAACAUGAGGAUCACCCAUGUAGGAUAUGUAAAGCAAGAAGUAACAGAAGGACAUGUGCAGC	13.1	17.1		
GGUAGAAACAUUAACAUGAGGAUCACCCAUGUCAAAAGAAAUGAGGAUAUCGUCUACAAUGUAGAUGAGAAGGCAUGGUCUGCC			8.45	6.84
GGUCCACAUGAGGAUCACCCAUGUCAGGAUAUACACGGCACAAUAAUAAGUGCCACCCGUAGAAGGGACGCUGG	14.8	37.6		
GGUCCACAUGAGGAUCACCCAUGUUAGGAUAUCUCCCGCCUCCUCACUGGAGACGGACAGAGAAGGAACAUCAA	23.6	74.7		
GGUCCACGAGGAUAUCGAUUAUAGUACAUGAGGAUCACCCAUGUUGUCCAGGUUUCGUUUCGAGAAGGCGUGGGUU	88.4	52.6		
GGUCCAUAAUGAGGAUAUGGCACCUUAUUGGUGCCAGAAGGCAUGUCUAUAGACAUGAGGAUCACCCAUGUAAUAAAUUGGACC			435	43.3
GGUCCAUCAUGAGGAUAUGGCACCUUAUUGGUGCCAGAAGGCAUGUCUAUUGACAUGAGGAUCACCCAUGUAUUAAUUUGGACC			1040	80.7
GGUCCAUCAUGAGGAUAUGGCACCUUAUUUGUGCCAGAAGGCAUGUCGAUAGACAUGAGGAUCACCCAUGUAAUAAAUUGGACC			1430	104
GGUCCCUACGCACAGGAUAUUCUUUUGGCAACAUGAGGAUCACCCAUGUGUGCCGAUCAUGGUUAGAAGAAGGGUGGUAGGGACC			20.6	15.7
GGUCCGUAACAGAAGGCCGUAACUGGCGGUGGCGGAGGAUAUGUGGGCGGCCCUUGACAACAUGAGGAUCACCCAUGUAUGUAA			41.3	113
GGUCGUCAUAUUAACAUGAGGAUCACCCAUGUGAAAACACAUGAGGAUAUGCAUCCUAAUUGGAUGCAGAAGGCAUGGACGACC			23.7	6.49
GGUCUACAUGAGGAUCACCCAUGUAAGGAUAUCGUCACUGGAGCUUCGGCUCCAGUGACGAGAAGGUACGUAAU	31.7	33.7		
GGUCUGAGAGGAUAUACAUGAAAAAAAAAAGUAAGAUCCCUACAUGAGGAUCACCCAUGUAGAAGGCUCUGAUA	33.8	33.9		
GGUGCAUAUGAGAAGGUGAUCAUGAAACAUGAUCGAGGAUAUCAUGUAAACAUGAGGAUCACCCAUGUAUGGGAAUAUUGCACC			46.2	117
GGUGCGUUUGUGAGGAUAUGCUGGUCCUUGGCUCAGCAGAAGGCACAUGAGGAUCACCCAUGUGGUGUCGUACC	294	41.8		
GGUGCGUUUGUGAGGAUAUGCUGGUCCUUGGUUCGGCAGAAGGCACAUGAGGAUCACCCAUGUGGUGUCGCACC	94.6	51.5		

Sequence	apparent Kd [1] [nM]	apparent Kd [2] [nM]	apparent Kd [3] [nM]	apparent Kd [4] [nM]
GGUGGACAUGAGGAUCACCCAUGUGAGGAUAUCGGCUGGCUAGCGGCGGACGGCUGCUCGAGAAGGCGCAUUGU	90.6	137		
GGUGGACAUGAGGAUCACCCAUGUGAGGAUAUCGGCUGGUACGUGGUGGCUGGCAUCUCGAGAAGGCACAUAGU	80.1	202		
GGUGGGUUGCUACCGGCACAUGAGGAUCACCCAUGUUUUGGGAAGGAUAUGGUACCUAUUUGGUACCAGAAGGUCCCGUUGGUG			330	239
GGUGGUACAGAGAAGGCGCCGCAGCUCUUCCUCCCAUCCCAACGACAUGAGGAUCACCCAUGUAGCGAGGAUAUCUGUGCCAUC	7.05	22.5		
GGUUACACAGGAUAUACAUGAGGAUCACCCAUGUCGAGCCGACCCGGAUGCACCUAAAGUAGAAGGGUGAGCUG	21.8	22.7		
GGUUAUUGCAAGGAUAUGCUAUUAUUUUAUUUUGCAGAAGGUGCAACAUGAGGAUCACCCAUGUUGGAGGGUUU	21.5	41.1		
GGUUAUUGCAAGGAUAUGCUUUUUUUUGAUAUUGCAGAAGGUGCAACAUGAGGAUCACCCAUGUUGGAUGGGUU	119	162		
GGUUCGGGAGGAUAUGUUUUUUUUUACAUGAGGAUCACCCAUGUUUUUGUGUUUUUUUUCAUAGAAGGUUUGGGCC	39	39.3		
GGUUGGCGAGGAUAUACAUGAGGAUCACCCAUGUGGUCCUGUGGCUGGUCUUGCCUUUGUAGAAGGCGCGGGUC	105	111		
GGUUGUUAUGACAGCGAGUGUUAGAGAAGGUACAUGAGGAUCACCCAUGUACGUGAUCUUGCGAGUAAGGAUAUCUGUUAUUCA	5.65	5.83		
GUAAACGAUCAGGAUAUAUCAAAUAAUAGCUUGAUAGAAGGGAUCACAUGAGGAUCACCCAUGUGAUCUUCUUU	13.6	14.8		
GUAAAUCAUGUAGGAUAUGCAUGGCGAAGCUACGCAGAAGGACAUGAGGAUCACCCAUGUUCUGGCUACCGGAUACGGUGGCAA	21.1	87.6		
GUAACGCUUGACAUGAGGAUCACCCAUGUUAGAUUGUUAUGUCAGGAUAUAGUCUAGAAACUAGACUAGAAGGGAUAUGUUACU			69.6	29.4
GUAACUCAUGUAGGAUAUGCAUGGCGAAGCUACGCAGAAGGACAUGAGGAUCACCCAUGUUCUAGCGUCUGAGUACAGAUGCAA	60.2	436		
GUAAGCUCGUGAGGAUAUACAACACUGCUUCGGCAGUGUAUUAAGAUCACAUGAGGAUCACCCAUGUAGAAGGCACGAGCUGAU	13.8	245		
GUAAUACAUGAGGAUCACCCAUGUCAAUGUAGUCGAGGAUAUGGGUAGCUAUGAGGCUUACUAGAAGGCGACGAGC			210	39.3
GUAAUUUAUAGAGGAUAUUGACAUGAGGAUCACCCAUGUAUUUGGGAGUGUUCACUGAAUUCUUACGAGAAGGCUAUAAAAUAC	307	213		
GUACGCUCAGGAUAUCAAGGGCUGUACAUGAGGAUCACCCAUGUUAUCUUGGUGUCAGCGUGAGAAGGGAGGGAAA	26	32.7		
GUACGGGAGGAGAAGGGCUAGGAGGUCCAGCUUAUGUGUGUUGCAACAUGAGGAUCACCCAUGUAGCAGGAUAUCCUCUGUACA	46.3	332		
GUACGUGGACAGAAGGCGACAUGAGGAUCACCCAUGUUGGCUCGGGUACGAGCGAUCCGCGUGAUUGAGGAUAUGUCUGCGGGC	20	80.8		
GUACGUGGACAGAAGGUGACAUGAGGAUCACCCAUGUUAGUUGAGGUAUCAGCGAUCUGCGUGAUUGAGGAUAUGUCUGCGGGC	11.9	11.7		
